Data as given in ChEMBL document CHEMBL1938286, “A concise synthesis of viscolin, and its anti-inflammatory effects through the suppression of iNOS, COX-2, ERK phosphorylation and proinflammatory cytokines expressions” (Eur J Med Chem, 2012).
pIC50: −log10 of the molar value. Activity calls are given as the source filed them.

Experiments:
[1] = tested on: Mus musculus; experiment: Antiinflammatory activity in ICR mouse assessed as decrease in carrageenan-induced serum TNFalpha level at 4 mg/kg, ip; format: functional, organism-based; set-up: dose 4 mg/kg
Method in brief: (§1)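 Male ICR mice (18–25 g, n = 6 per group). Carrageenan was injected intraplantar into the paw, with drug given 30 min beforehand. Serum was collected at the 5th hr. Nitrite was measured colorimetrically by Griess reaction, and TNF-α by commercial ELISA. Data are mean ± SEM.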

[2] = tested on: RAW264.7; experiment: Inhibition of JNK phosphorylation in LPS-stimulated mouse RAW264.7 cells at 5 to 20 uM after 30 mins by Western blot analysis; format: cell-based
Method in brief: (§2)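 RAW 264.7 cells were pretreated with test agent, then stimulated with LPS for 30 min. Phospho-ERK, phospho-JNK and phospho-p38 were assessed by Western blot: RIPA lysates, 30 µg protein, SDS-PAGE, PVDF, primary antibody overnight at 4 °C, HRP secondary and ECL detection.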

[3] = tested on: Mus musculus; experiment: Antiinflammatory activity in carrageenan-stimulated ICR mouse assessed as vascular localization of inflammatory cells at 8 mg/kg, ip measured after 5 hrs; format: functional, organism-based; set-up: dose 8 mg/kg
Method in brief: (§3)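 Male ICR mice were dosed 30 min before intraplantar carrageenan, and paw biopsies were taken 5 h later. Tissue was fixed in Dietric solution for 1 week at room temperature, dehydrated in graded ethanol and paraffin-embedded. 7-thickness sections were stained with hematoxylin–eosin or Van Gieson and examined by light microscopy.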

[4] = tested on: Mus musculus; experiment: Down regulation of COX-2 protein expression in carrageenan-stimulated ICR mouse at 8 mg/kg, ip measured after 5 hrs by Western blot analysis; format: functional; settings: route intraperitoneal
Method in brief: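 Male ICR mice (18–25 g, n = 6 per group) received intraplantar carrageenan. Paw tissue was taken 5 h after carrageenan. Lysates were made in RIPA buffer and 30 µg protein run on SDS-PAGE/PVDF immunoblot with ECL detection. Band intensities were quantified relative to the carrageenan-alone group across three independent experiments.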

[5] = tested on: Mus musculus; experiment: Antiinflammatory activity in ICR mouse assessed as decrease in carrageenan-induced MDA level at 8 mg/kg, ip measured after 5 hrs; format: functional, organism-based; set-up: dose 8 mg/kg
Method in brief: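 Male ICR mice (n = 6 per group) were dosed 30 min before intraplantar carrageenan. MDA in the edematous paw tissue was determined at the 5th hr after carrageenan.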

[6] = tested on: Mus musculus; experiment: Antioxidant activity in carrageenan-stimulated ICR mouse assessed as increase in GPx activity at 4 mg/kg, ip measured after 5 hrs; format: functional; settings: route intraperitoneal
Method in brief: (§4)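 Male ICR mice (n = 6 per group) received the drug 30 min before intraplantar carrageenan, and paw tissue was taken at the 5th hr. Total SOD was measured by inhibition of cytochrome c reduction, CAT by Aebi's method, and cytosolic GPx by Paglia–Valentine. Activities are in U/mg protein, given as mean ± SEM.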

[7] = tested on: Mus musculus; experiment: Antiinflammatory activity in carrageenan-stimulated ICR mouse assessed as effect on shape of collagen fiber at 8 mg/kg, ip measured after 5 hrs; format: functional, organism-based; set-up: dose 8 mg/kg; method in brief: as §3
[8] = tested on: RAW264.7; experiment: Antiinflammatory activity in mouse RAW264.7 cells assessed as inhibition of LPS-induced NO production at 10 uM administered 1 hr before LPS challenge measured after 24 hrs by Griess method; format: functional, cell-based
[9] = tested on: Mus musculus; experiment: Antiinflammatory activity in ICR mouse assessed as decrease in carrageenan-induced serum NO level at 8 mg/kg, ip measured after 5 hrs; format: functional, organism-based; set-up: dose 8 mg/kg; method in brief: as §1
[10] = tested on: Mus musculus; experiment: Antiinflammatory activity in carrageenan-stimulated ICR mouse assessed as decrease in cellular infiltration to intercellular spaces at 8 mg/kg, ip measured after 5 hrs; format: functional, organism-based; set-up: dose 8 mg/kg; method in brief: as §3
[11] = tested on: RAW264.7; experiment: Antiinflammatory activity in LPS-stimulated mouse RAW264.7 cells assessed as inhibition of COX-2 protein expression after 24 hrs by Western blot analysis; format: functional, cell-based
[12] = tested on: RAW264.7; experiment: Antiinflammatory activity in mouse RAW264.7 cells assessed as inhibition of LPS-induced TNFalpha production at 20 uM administered 1 hr before LPS challenge measured after 24 hrs by ELISA
[13] = tested on: Mus musculus; experiment: Antiinflammatory activity in carrageenan-stimulated ICR mouse assessed as decrease in neutrophil number at 8 mg/kg, ip measured after 5 hrs; format: functional, organism-based; set-up: dose 8 mg/kg; method in brief: as §3
[14] = tested on: Mus musculus; experiment: Antioxidant activity in carrageenan-stimulated ICR mouse assessed as increase in SOD activity at 4 mg/kg, ip measured after 5 hrs; format: functional; settings: route intraperitoneal; method in brief: as §4
[15] = tested on: RAW264.7; experiment: Down regulation of iNOS protein expression in LPS-stimulated mouse RAW264.7 cells at 20 uM after 24 hrs by Western blot analysis; format: functional
Method in brief: (§5)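 RAW 264.7 cells were pretreated with test agent for 1 h, then stimulated with 100 ng/mL LPS for 24 h. Lysates were made in RIPA buffer and 30 µg protein resolved by SDS-PAGE, blotted to PVDF and blocked with 1% BSA. Primary antibody ran overnight at 4 °C, HRP secondary 1 h at 37 °C. Detection was by ECL, with band intensity expressed relative to control.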

[16] = tested on: Mus musculus; experiment: Antiinflammatory activity in ICR mouse assessed as inhibition of carrageenan-induced hind paw edema at 8 mg/kg, ip measured after 4 hrs; format: functional, organism-based; set-up: dose 8 mg/kg
[17] = molecular target: Mitogen-activated protein kinase 1 and 3 (ERK2 and ERK1) (Mus musculus) (UniProt P63085+Q63844); experiment: Inhibition of Erk1/2 phosphorylation in LPS-stimulated mouse RAW264.7 cells at 5 to 20 uM after 30 mins by Western blot analysis; format: cell-based; method in brief: as §2
Chain of Mitogen-activated protein kinase 1 and 3 (ERK2 and ERK1) (Mus musculus) (P63085 whole entry, looked up): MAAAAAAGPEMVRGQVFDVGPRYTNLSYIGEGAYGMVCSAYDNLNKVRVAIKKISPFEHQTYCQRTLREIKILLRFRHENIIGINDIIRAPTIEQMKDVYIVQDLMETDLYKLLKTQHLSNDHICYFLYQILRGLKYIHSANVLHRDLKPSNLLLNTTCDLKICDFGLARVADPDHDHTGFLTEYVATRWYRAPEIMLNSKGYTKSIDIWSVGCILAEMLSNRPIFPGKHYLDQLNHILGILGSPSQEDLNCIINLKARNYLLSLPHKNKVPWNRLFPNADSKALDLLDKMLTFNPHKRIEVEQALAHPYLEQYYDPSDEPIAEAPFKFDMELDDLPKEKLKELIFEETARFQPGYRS
Chain of Mitogen-activated protein kinase 1 and 3 (ERK2 and ERK1) (Mus musculus) (Q63844 whole entry, looked up): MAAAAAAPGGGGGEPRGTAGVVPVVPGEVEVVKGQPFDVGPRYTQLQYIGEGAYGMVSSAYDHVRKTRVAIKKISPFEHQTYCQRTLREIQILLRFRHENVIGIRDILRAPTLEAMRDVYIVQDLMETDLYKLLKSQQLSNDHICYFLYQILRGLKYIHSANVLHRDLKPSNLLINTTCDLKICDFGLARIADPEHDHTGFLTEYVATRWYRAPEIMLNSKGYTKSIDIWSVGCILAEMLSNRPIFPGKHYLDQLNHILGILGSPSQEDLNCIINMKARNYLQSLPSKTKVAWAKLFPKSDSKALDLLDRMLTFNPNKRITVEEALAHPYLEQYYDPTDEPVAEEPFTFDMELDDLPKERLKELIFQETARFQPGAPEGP

[18] = tested on: RAW264.7; experiment: Antiinflammatory activity in mouse RAW264.7 cells assessed as inhibition of LPS-induced NO production at 20 uM administered 1 hr before LPS challenge measured after 24 hrs by Griess method; format: functional, cell-based
[19] = tested on: Mus musculus; experiment: Antiinflammatory activity in carrageenan-stimulated ICR mouse assessed as decrease in number of inflammatory cells at 8 mg/kg, ip measured after 5 hrs; format: functional, organism-based; set-up: dose 8 mg/kg; method in brief: as §3
[20] = tested on: Mus musculus; experiment: Antiinflammatory activity in carrageenan-stimulated ICR mouse assessed as effect on connective tissue damage at 8 mg/kg, ip measured after 5 hrs; format: functional, organism-based; set-up: dose 8 mg/kg; method in brief: as §3
[21] = tested on: Mus musculus; experiment: Antiinflammatory activity in carrageenan-stimulated ICR mouse assessed as decrease in intercellular spaces at 8 mg/kg, ip measured after 5 hrs; format: functional, organism-based; set-up: dose 8 mg/kg; method in brief: as §3
[22] = molecular target: MAP kinase p38 (Mus musculus) (UniProt P47811+O08911+Q9WUI1+Q9Z1B7); experiment: Inhibition of p38 phosphorylation in LPS-stimulated mouse RAW264.7 cells at 5 to 20 uM after 30 mins by Western blot analysis; format: cell-based; method in brief: as §2
[23] = tested on: RAW264.7; experiment: Down regulation of COX-2 protein expression in LPS-stimulated mouse RAW264.7 cells at 20 uM after 24 hrs by Western blot analysis; format: functional; method in brief: as §5
[24] = tested on: RAW264.7; experiment: Antiinflammatory activity in mouse RAW264.7 cells assessed as inhibition of LPS-induced NO production at 5 uM administered 1 hr before LPS challenge measured after 24 hrs by Griess method; format: functional, cell-based
[25] = tested on: Mus musculus; experiment: Antioxidant activity in carrageenan-stimulated ICR mouse assessed as increase in SOD activity at 8 mg/kg, ip measured after 5 hrs; format: functional; settings: route intraperitoneal; method in brief: as §4
[26] = tested on: RAW264.7; experiment: Antiinflammatory activity in mouse RAW264.7 cells assessed as inhibition of LPS-induced TNFalpha production administered 1 hr before LPS challenge measured after 24 hrs by ELISA
[27] = tested on: RAW264.7; experiment: Antiinflammatory activity in mouse RAW264.7 cells assessed as inhibition of LPS-induced PGE2 production at 10 uM administered 1 hr before LPS challenge measured after 24 hrs by ELISA

COc1cc(CCCc2c(OC)cc(O)c(OC)c2OC)ccc1O [VISCOLIN]
3.46 U/mg: Activity [14]
83.8%: Activity [15]
4.08 U/mg: Activity [25]
10.97 U/mg: Activity [6]
active: Activity [1] | Activity [3] | Activity [5] | Activity [7] | Activity [8] | Activity [9] | Activity [10] | Activity [11] Dose-dependent effect | Activity [12] | Activity [13] | Activity [16] | inhibition [17] | Activity [18] | Activity [19] | Activity [20] | Activity [21] | Activity [24] | Activity [26] Dose-dependent effect | Activity [27]
76.2%: Activity [4]
4.76: pIC50 [26]
inactive: inhibition [2] | inhibition [22]
70.6%: Activity [23]
